Data reported in ChEMBL document CHEMBL3045565, “Microwave synthesis, characterization and bio-efficacy evaluation of novel chalcone based 6-carbethoxy-2-cyclohexen-1-one and 2H-indazol-3-ol derivatives” (Eur J Med Chem, 2013).
In brackets after ≈: the same amount, converted by molar mass.

Columns and labels:
Format in all cases: functional
[1] = test system: Radical scavenging activity; test: Antioxidant activity assessed as DPPH free radical scavenging activity after 20 min by UV-Vis spectrophotometric analysis; parameters: concentration or dose not given beside the values
Procedure, shortened: (§1)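 DPPH radical scavenging: samples were held at room temperature for 20 min in the dark, and absorbance was read at 517 nm. The control contained DMSO without compound, and methanol was used for baseline correction. Scavenging percentage was calculated from the absorbances.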

[2] = test system: Radical scavenging activity; test: Antioxidant activity assessed as DPPH free radical scavenging activity at 100 ug/mL after 20 min by UV-Vis spectrophotometric analysis; procedure, shortened: as §1
[3] = test system: Radical scavenging activity; test: Antioxidant activity assessed as DPPH free radical scavenging activity at 60 ug/mL after 20 min by UV-Vis spectrophotometric analysis; procedure, shortened: as §1
[4] = test system: Rhizoctonia solani; test: Antifungal activity against Rhizoctonia solani ITCC 5563 by food poisoning method
Procedure, shortened: (§2)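 Poisoned food technique on PDA at several concentrations. A 5 mm mycelial plug from the growing edge of a 2-week-old colony was placed inoculum-side down at the plate centre. Plates incubated at 27 °C until control growth was nearly complete. Colony diameter measured, percent inhibition calculated against control, LC50 derived. Four replicates per treatment.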

[5] = test system: Staphylococcus aureus; test: Antibacterial activity against Staphylococcus aureus MTCC 3160 assessed as growth inhibition at 100 ug/disk after 24 hr by disk diffusion method; conditions: MTCC 3160, 24 h, read-out: DIZ
Procedure, shortened: (§3)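 Disk diffusion on nutrient agar. Strains kept on NA slants at 37 °C and subcultured in nutrient broth before testing. A log-phase culture was spread on solidified medium, and sterile disks were loaded with compound from DMSO stock. DMSO served as control, with commercial antibiotics for reference. Plates ran 24 h at 37 °C, and inhibition zones (mm) were read in quadruplicate.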

[6] = test system: Radical scavenging activity; test: Antioxidant activity assessed as DPPH free radical scavenging activity at 80 ug/mL after 20 min by UV-Vis spectrophotometric analysis; procedure, shortened: as §1
[7] = test system: Klebsiella pneumoniae; test: Antibacterial activity against Klebsiella pneumoniae MTCC 7028 assessed as growth inhibition at 100 ug/disk after 24 hr by disk diffusion method; conditions: MTCC 7028, 24 h, read-out: DIZ; procedure, shortened: as §3
[8] = test system: Radical scavenging activity; test: Antioxidant activity assessed as DPPH free radical scavenging activity at 20 ug/mL after 20 min by UV-Vis spectrophotometric analysis; procedure, shortened: as §1
[9] = test system: Pseudomonas aeruginosa; test: Antibacterial activity against Pseudomonas aeruginosa MTCC 2581 assessed as growth inhibition at 100 ug/disk after 24 hr by disk diffusion method; conditions: MTCC 2581, 24 h, read-out: DIZ; procedure, shortened: as §3
[10] = test system: Bacillus pumilus; test: Antibacterial activity against Bacillus pumilus MTCC 2466 assessed as growth inhibition at 100 ug/disk after 24 hr by disk diffusion method; conditions: MTCC 2466, 24 h, read-out: DIZ; procedure, shortened: as §3
[11] = test system: Klebsiella pneumoniae; test: Antibacterial activity against Klebsiella pneumoniae MTCC 7028 assessed as growth inhibition after 24 hr by broth dilution method; conditions: MTCC 7028, 24 h
Procedure, shortened: (§4)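 Broth dilution, with streptomycin as the standard. MIC was taken as the lowest concentration giving more than 90% bacterial inhibition.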

[12] = test system: Radical scavenging activity; test: Antioxidant activity assessed as DPPH free radical scavenging activity at 500 ug/mL after 20 min by UV-Vis spectrophotometric analysis; procedure, shortened: as §1
[13] = test system: Bacillus thuringiensis; test: Antibacterial activity against Bacillus thuringiensis MTCC 6941 assessed as growth inhibition at 100 ug/disk after 24 hr by disk diffusion method; conditions: MTCC 6941, 24 h, read-out: DIZ; procedure, shortened: as §3
[14] = test system: Athelia rolfsii; test: Antifungal activity against Athelia rolfsii ITCC 6181 by food poisoning method; conditions: Agroathelia rolfsii; procedure, shortened: as §2
[15] = test system: Xanthomonas oryzae; test: Antibacterial activity against Xanthomonas oryzae ITCC B-47 assessed as as growth inhibition at 100 ug/disk after 24 hr by disk diffusion method; conditions: ITCC B-47, 24 h, read-out: DIZ
[16] = test system: Radical scavenging activity; test: Antioxidant activity assessed as DPPH free radical scavenging activity at 200 ug/mL after 20 min by UV-Vis spectrophotometric analysis; procedure, shortened: as §1
[17] = test system: Radical scavenging activity; test: Antioxidant activity assessed as DPPH free radical scavenging activity at 300 ug/mL after 20 min by UV-Vis spectrophotometric analysis; procedure, shortened: as §1
[18] = test system: Dickeya chrysanthemi; test: Antibacterial activity against Erwinia chrysanthemi ITCC B-40 assessed as as growth inhibition at 100 ug/disk after 24 hr by disk diffusion method; conditions: ITCC B-40, 24 h, read-out: DIZ; procedure, shortened: as §3
[19] = test system: Radical scavenging activity; test: Antioxidant activity assessed as DPPH free radical scavenging activity at 40 ug/mL after 20 min by UV-Vis spectrophotometric analysis; procedure, shortened: as §1
[20] = test system: Radical scavenging activity; test: Antioxidant activity assessed as DPPH free radical scavenging activity at 400 ug/mL after 20 min by UV-Vis spectrophotometric analysis; procedure, shortened: as §1
[21] = test system: Radical scavenging activity; test: Antioxidant activity assessed as DPPH free radical scavenging activity at 10 ug/mL after 20 min by UV-Vis spectrophotometric analysis; procedure, shortened: as §1
[22] = test system: Dickeya chrysanthemi; test: Antibacterial activity against Erwinia chrysanthemi ITCC B-40 assessed as as growth inhibition after 24 hr by broth dilution method; conditions: ITCC B-40, 24 h; procedure, shortened: as §4

SMILES | Activity [1] [%] | IC50 [1] [µg/mL] | Activity [2] [%] | Activity [3] [%] | LC50 [4] [µg/mL] | zone of inhibition at 100 µg/disc [5] [mm] | Activity [6] [%] | zone of inhibition at 100 µg/disc [7] [mm] | Activity [8] [%] | zone of inhibition at 100 µg/disc [9] [mm] | zone of inhibition at 100 µg/disc [10] [mm] | Activity [12] [%] | zone of inhibition at 100 µg/disc [13] [mm] | LC50 [14] [µg/mL] | zone of inhibition at 100 µg/disc [15] [mm] | Activity [16] [%] | Activity [17] [%] | zone of inhibition at 100 µg/disc [18] [mm] | Activity [19] [%] | Activity [20] [%] | other results
O=c1[nH][nH]c2c1C(c1ccccc1)CC(c1ccc(F)cc1)=C2 (stereo unspecified) | 70.5 | 23.71 (≈ 77.4 µM) | 91 | 86.9 | 669 (≈ 2180 µM) | 0 | 89 | 15 | 30.4 | 0 | 0 | 90.8 | 0 | 912 (≈ 2980 µM) | 0 | 92.2 | 90.7 | 0 | 70.5 | 90.8 | MIC [11]: 24.7 µg/mL (≈ 80.6 µM); Activity [21]: 23.5%
COc1ccc(C2CC(c3ccccc3)=Cc3n[nH]c(O)c32)cc1 (stereo unspecified) | 50.2 | 29.62 (≈ 93 µM) | 89 | 79.7 | 718 (≈ 2260 µM) | 0 | 88.4 | 0 | 30.6 | 0 | 0 | 90.2 | 0 | 713 (≈ 2240 µM) | 0 | 91.8 | 89.7 | 0 | 50.3 | 88.9 | Activity [21]: 16.8%
CCOC(=O)C1C(=O)C=C(c2ccccc2)CC1c1ccc(OC)cc1 (stereo unspecified) | 2.69 | – | – | – | 116 (≈ 331 µM) | 0 | – | 0 | – | 0 | 0 | – | 0 | 347 (≈ 990 µM) | 0 | – | – | 15 | – | – | MIC [22]: 5.9 µg/mL (≈ 16.8 µM)
COc1ccc(C2=Cc3n[nH]c(O)c3C(c3ccc(OC)c(OC)c3)C2)cc1 (stereo unspecified) | 65.3 | 23.94 (≈ 63.3 µM) | 91.4 | 85.8 | 1030 (≈ 2730 µM) | 0 | 90 | 0 | 29.2 | 0 | 0 | 90.8 | 0 | 1240 (≈ 3280 µM) | 0 | 92.1 | 90.4 | 0 | 65.3 | 90.5 | Activity [21]: 17.7%
Oc1[nH]nc2c1C(c1ccccc1)CC(c1ccccc1)=C2 (stereo unspecified) | 40.3 | 58.28 (≈ 202 µM) | 73.3 | 62.5 | 802 (≈ 2780 µM) | 0 | 67.3 | 10 | 10.9 | 0 | 0 | 89.2 | 0 | 873 (≈ 3030 µM) | 0 | 90.6 | 89 | 0 | 40.3 | 89.1 | Activity [21]: 9.1%
